# Many of the other results were omitted from the sample, so hits are more common in it than they were.
# INS promoter act – activators of insulin promoter-driven GFP, primary screen, imaging, TRM-6 cells, eGFP reporter, cell count | plate-scaled: unstimulated 0, stimulated control 100 | activation, % at 2 µM | hit rate 0.81% among 130,000 | AID 1296, 2008;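 active means activation at 2 µM above a set limit, confirmed on inspection of the cell images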;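 further: share of cells whose green reporter signal exceeds an intensity cutoff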
#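 Material: Human fetal islet-derived TRM-6 cells with tamoxifen-inducible insulin promoter–eGFP reporter | Medium: Low-glucose (5.5 mM) medium with tamoxifen | Probe or stimulus: Tamoxifen inducer, 0.75 µM, in seeding medium | Schedule: Tamoxifen pre-incubation 15 h overnight, then compound exposure 48 h at 37 °C | Detection: High-content imaging of fixed cells with Hoechst nuclear stain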
# Starred values were filed as active, the others as inactive; [ ] = another dose, or the depositor's remark.
SMILES,INS promoter act
N#Cc1c2c(c(-c3ccccc3Cl)[nH]c1=S)CCCC2,0
C=CCn1c(CCNC(=O)c2ccccc2F)nnc1SCC(=O)Nc1nc2ccccc2s1,3
CCn1c(CC(=O)Nc2ccc(C)cc2)nnc1SCC(=O)N1CCN(c2ccccc2)CC1,188
COc1ccc(C(=O)NCCN2CCOCC2)cc1OC,-79
O=C(O)Cn1nc(C(F)(F)F)c2c1CCCC2,-7
O=S(=O)(c1ccccc1F)N(Cc1ccco1)Cc1nnc(-c2ccccc2Br)o1,7
COc1ccc(NC(=S)NCCc2c(C)[nH]c3ccc(OC)cc23)cc1,9
O=[N+]([O-])c1ccc(-c2ccc(/C=N/Nc3nc(NCc4ccccc4)nc(N4CCOCC4)n3)o2)cc1,200*
CN(C)c1ccc(/C=C2\CCC/C(=C\c3ccccc3)C2=O)cc1,120
CC(=O)Nc1ccc(C(=O)OCC(=O)NC2CCCCCCC2)cc1,0
CCCOC(=O)c1c(NC(=O)C2CCCO2)sc(C(=O)OC)c1C (stereo not given),567*
Cc1ccc(CNC(=O)Cn2c(=O)oc3ccccc32)o1,-9
O=C(c1ccccc1)c1cnc(Nc2ccccc2Cl)s1,-10
CC(=O)Nc1ccc(S(=O)(=O)n2cnc3ccccc32)cc1,9
CCNC(=O)c1c(C)nc2ccccn12,0
Cc1ccc(NC(=O)C(Cc2ccccc2)N2C(=O)C3C4CCC(C4)C3C2=O)cc1Cl (stereo not given),-8
CSc1nccc(-c2nn(-c3ccc(C)cc3)ccc2=O)n1,-8
COc1cc(OC)cc(-c2nnc(SCC(=O)Nc3cc(C)on3)o2)c1,113*
Cc1ccccc1-c1noc(-c2cccs2)n1,-80
C[N+]12CCCCC1C(COC(=O)c1ccc3c(c1)OCO3)CCC2 (stereo not given),-75
COc1ccccc1N1CCN(C(CNS(=O)(=O)c2ccc(C)cc2)c2cccnc2)CC1 (stereo not given),76*
Cn1c(N2CCN(C(=O)NC34CC5CC(CC(C5)C3)C4)CC2)nc2ccccc21,329
COc1cc(C(=O)Nc2ccc3c(c2)OCCO3)ccc1OC(F)F,-3
COc1ccc(OC)c(NC(=O)CSCC(=O)O)c1,-4
CSc1ccc(S(=O)(=O)Nc2ccc(F)cc2)cc1,420*
SMILES,INS promoter act
O=C(Oc1ccc2ccccc2c1Br)N1CCCCCC1,0
CCOc1ccc(N(CC(=O)Nc2ccccc2C(=O)N2CCOCC2)S(=O)(=O)c2ccc(F)cc2)cc1,3
Cc1cnc(NC(=O)Cc2cccs2)s1,-75
O=C(CSc1nc2ccccc2c(=O)n1Cc1ccc(Cl)cc1)NCc1cccs1,-7
CN(C)c1ccc(/C=C(/C#N)C(=O)NCc2ccccc2)o1,227*
CC(C)NC(=O)c1ccccc1NC(=O)CN(c1ccc2c(c1)OCO2)S(C)(=O)=O,-7
c1ccc(Oc2ccc(-c3ccnc4ncnn34)cc2)cc1,397*
COc1ccc(S(=O)(=O)N(C)CC(=O)N2CCOCC2)cc1,-7
Cc1[nH]c(=O)[nH]c(=O)c1S(=O)(=O)N1CCC(C(=O)N2CCN(Cc3ccccc3)CC2)CC1,6
CCOc1cc(CNCCCN2CCOCC2)cc(Br)c1OCc1ccccc1Cl,114
Cc1ccc(C(CC(=O)O)Nc2nc(N3CCOCC3)nc(N3CCOCC3)n2)cc1 (stereo not given),0
CCC(C)(C)NC(=O)CN(C(=O)c1snc(C(N)=O)c1N)c1ccc2c(c1)OCO2,9
O=C(Cn1c(=O)oc2ccccc21)c1ccccc1,-73
CCCC(=O)Nc1ccc(Cc2ccc(NC(=O)CCC)c(C(=O)O)c2)cc1C(=O)O,-8
O=C(NCCCn1ccnc1)C(=O)NCC1OCCCN1S(=O)(=O)c1ccccc1 (stereo not given),0
CC/C(=C/c1sc2ccccc2[n+]1CC)SC,0
CCOc1ccc(N2CC(C(=O)Nc3ccccc3F)CC2=O)cc1 (stereo not given),0
COc1ccc(CCNC(=S)N2CCC(Cc3ccccc3)CC2)cc1OC,-5
COc1cccc(NC(=O)CN(c2cccc(F)c2)S(C)(=O)=O)c1,444*
COc1ccccc1COC(=O)Nc1c(C)nn(C)c1Cl,113
Cc1ccc(C(=O)c2cn[nH]c2-c2ccccc2O)cc1,0
COC(=O)CSc1nnc(-c2ccccc2OC)n1-c1ccc(C)cc1,9
COC(=O)c1nn(-c2ccccc2)c(Cl)c1/C=N/OCc1ccc(Cl)cc1Cl,-7
COc1ccc2ccccc2c1C(=O)/C=C\c1ccoc1,-79
CC(C)NC(=O)c1ccc(COCC(F)(F)C(F)F)cc1,80*
SMILES,INS promoter act
CSc1nsc(SC)c1C(=O)N1CCN(S(=O)(=O)c2ccc(C)cc2)C1C (stereo not given),125*
NC(=O)CSc1nc2ccccc2n1-c1ccccc1,342
Cc1ccc(C(=O)NCCCN2CCOCC2)o1,7
Cc1c2ccccc2nc2c(F)c(NC(C)C)c(F)c(F)c12,233*
Cc1ccc(S(=O)(=O)NCC(c2cccnc2)N(C)C)cc1 (stereo not given),9
Cc1ccc2cc(C(=O)O)c(C)nc2c1,3
CCOC(=O)/C(=C/C=C1\Sc2cc(OCC)c(OCC)cc2N1CC)C(C)=O,669*[fluoresces]
CC1Cc2ccccc2N1C(=O)CO/N=C/c1ccc(OC(F)F)cc1 (stereo not given),7
COc1ccc(S(=O)(=O)N2CCN(CC(=O)Nc3cccc(F)c3)CC2)cc1,-3
CCOC(=O)c1cc([N+](=O)[O-])c([N+](=O)[O-])cc1NC(C)=O,3
CC1CCN(CCc2nc3cc(NC(=O)NC4CCCCC4)ccc3n2C)CC1,8
COc1cc(NS(=O)(=O)c2ccc(Br)s2)cc(OC)c1,257
O=C(NCCO)C1(c2ccc(Cl)cc2)CCCC1,8
Cc1cc(C)c(NC(=O)C2CCCN2C(=O)NC2CCCCC2)c(C)c1 (stereo not given),10
O=c1ccn(-c2ccccc2)[nH]1,-7
COCC(=O)N1CCN(c2cccc(Cl)c2)CC1,6
CC(C)N1CCN(CC#Cc2ccccc2)CC1CCO (stereo not given),0
CC(NC(=O)C1CCN(S(=O)(=O)c2cnc[nH]2)CC1)c1ccccc1 (stereo not given),0
COc1ccc(OC)c(S(=O)(=O)NC(C)(C)C)c1,7
Cc1ccc(-c2noc(CN(C(=O)c3cccs3)C(C)C)n2)cc1,9
CCOC(=O)C1CCN(C(=O)N(CC)CC)CC1,254*
CC(=O)OC(COc1cccc(C)c1)Cn1cnc2ccccc21 (stereo not given),407*
COC(=O)Nc1ccccc1C(=O)N1CCC(O)(c2ccc(Cl)cc2)CC1,0
C/C=C/C=N/Nc1nc(C)cc(=O)[nH]1,6
COc1ccc(CNC(=O)c2ccccc2SC)cc1,259
SMILES,INS promoter act
N#Cc1c(NCCCO)nc(-c2ccccc2)c2c1CCCC2,0
COc1cc(OC)cc(C(=O)OCc2cc3ccccc3[nH]c2=O)c1,-71
O=C(C1CCCO1)N1CCN(C(=S)Nc2ccccc2Cl)CC1 (stereo not given),-10
O=C(CCl)Nc1cn(-c2ccccc2)nc1-c1ccccc1,-7
O=C1CCc2nc3sc4c(c3c(=O)n2N1)CCCC4,412*
COc1ccc(CCNc2cc(=O)[nH]c(N)n2)cc1,615*
CN(C)C(=O)COc1ccc2cc(-c3ccccc3)c(=O)oc2c1,-27
